This is one part of a sample in which hits are shown more often than they occur.
pCIP destab: compounds decreasing mouse p/CIP protein stability; Q05BA5; F442A p/CIP-EGFP cells, EGFP fluorescence, 16 h; decrease of EGFP signal, % at 10 µM; 290,000 tested, 0.01% active; AID 1984;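 active = EGFP signal decrease of at least 30% at 10 µM or well 3 SD below plate mean, unless failing retest; inactive = the rest, including hits failing retest or dose response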
XBP1 UPR activ: activators of adaptive arm of unfolded protein response (XBP1); activation, % at 20 µM; CHO-XBP1 luciferase reporter, IRE1-XBP1 UPR activation, luminescence; percent of tunicamycin response, DMSO as zero; 330,000 tested, 0.33% active; AID 463104;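 active = versus positive control, 20 µM dose yields 30% or more activation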;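 note: 100% = tunicamycin at 10 µg/mL and 0% = DMSO only wells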
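assay system = CHO-XBP1 luciferase reporter cells | amount = 1000 cells/well | buffer or medium = F12 plus 10% FBS | compound dosing = single point, 20 µM final compound, 1% DMSO | incubation = 16-18 h cell attachment at 37 °C, then 6 h compound exposure | detection = Steady-Glo luminescence read | controls = tunicamycin 10 µg/mL and vehicle-only wells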
CHOP UPR activ: activators of apoptotic arm of unfolded protein response (CHOP); CHO-CHOP luciferase reporter, UPR activation, luminescence; percent of tunicamycin response over DMSO baseline; activation, % at 10 µM; 330,000 tested, 0.34% active; AID 449763;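 active = at 10 µM dose, activation of 40% or more, normalized to positive control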;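 note: 100% = tunicamycin at 10 µg/mL and 0% = DMSO alone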
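Evaluation: % reporter activation, DMSO baseline versus tunicamycin full activation; System: CHO-CHOP luciferase reporter cell line; Input: 500 cells/well; Incubation: 6 h compound treatment, 37 °C; Measured by: Steady-Glo luciferase luminescence; Dosing: one dose, 10 µM in 0.5% DMSO; Buffer or medium: F12 medium, 10% FBS; Benchmarks: positive tunicamycin 10 µg/mL, negative DMSO alone.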
Dynein transport: blocks dynein driven cargo transport along microtubules; 3617.4 mouse cells, GR-EGFP nuclear translocation imaging; test concentration mostly 20 µM; stimulated with dexamethasone, 1 µM; active compounds read low; AID 1381; 220,000 tested, 0.47% active; z-score, hits read low;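 active = plate z-score of nuclear minus cytoplasmic receptor signal below a set negative limit, without overly bright fluorescence or cell loss, cut at about -3.5 in these data, passing the limit was not always enough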;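 note: z-score of nuclear minus cytoplasmic ring GR-EGFP intensity difference per well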
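Buffer or medium: tet-free, stripped-serum medium; reagent: dexamethasone at 1.0 µM final, 30 min; incubation: 48 h induction, 1 h compound, 30 min dex at 37 °C; measured by: formaldehyde fixation, Hoechst nuclear stain, 10x automated fluorescence imaging; read-out: nuclear-to-cytoplasmic GR-EGFP distribution per well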
CHOP inhibitor: blocks CHOP induction under ER stress; CHO-K1 CHOP-promoter luciferase, tunicamycin-induced, 15-18 h; inhibition, % at 10 µM; 220,000 tested, 3.8% active;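 active = compounds that reduced the stress-induced luciferase reporter signal by more than about 70% of percent inhibition, limit read from the data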;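 note: 0% = tunicamycin plus vehicle and 100% = wells without tunicamycin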
Beta2AR agonist: activates human beta-2 adrenergic receptor causing internalization; Am2.2-beta2AR cells, FAP receptor internalization, flow cytometry; response, % (concentration not given with the values); 340,000 tested, 0.43% active; AID 504454;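 active = response above a set limit, near 3 SD of response in nonfluorescent compounds, cut at about 42% in these data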
Target sequence (P07550 whole entry, looked up): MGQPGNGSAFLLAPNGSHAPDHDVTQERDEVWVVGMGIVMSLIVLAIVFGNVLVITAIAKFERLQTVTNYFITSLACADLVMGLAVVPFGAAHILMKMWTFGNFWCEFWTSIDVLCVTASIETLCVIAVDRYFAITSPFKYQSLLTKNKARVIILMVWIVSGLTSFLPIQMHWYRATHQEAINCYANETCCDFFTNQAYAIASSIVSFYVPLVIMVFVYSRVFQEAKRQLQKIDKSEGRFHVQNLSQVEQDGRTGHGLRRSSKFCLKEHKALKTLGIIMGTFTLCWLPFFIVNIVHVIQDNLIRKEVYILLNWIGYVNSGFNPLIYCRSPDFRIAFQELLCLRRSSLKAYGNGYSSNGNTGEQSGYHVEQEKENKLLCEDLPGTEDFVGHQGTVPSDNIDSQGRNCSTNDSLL
* = called active by the depositor; . = no result given.

SMILES | pCIP destab | XBP1 UPR activ | CHOP UPR activ | Dynein transport | CHOP inhibitor | Beta2AR agonist
CCN(CC)S(=O)(=O)c1ccc(C)c(NC(=O)COc2ccc(Cl)cc2Br)c1 | 6.4 | 3.5 | 6.3 | 0.078 | 74.4* | -7.6
CCN(Cc1ccccc1)c1ccccc1 | . | . | . | . | . | 11.4
C=CCn1c(Cc2ccccc2)n[nH]c1=S | -1.5 | -0.9 | 1.1 | 1.74 | -3.8 | -6.8
Cc1ccc(C(=O)OCC(=O)NC(C)C2CC3CCC2C3)cc1N (stereo unspecified) | . | 0.3 | -2.3 | . | . | -1.9
CC1CCN(c2nnc(N3CCC(C)CC3)c3ccccc23)CC1 | -18.9 | 1.8 | -0.2 | 0.0417 | 1.8 | -4.2
O=C(Nc1nc2ccccc2s1)C1CCCN1S(=O)(=O)c1ccc(Cl)cc1 (stereo unspecified) | -22.5 | 4.7 | -3.8 | -0.43 | 92.1* | -12.0
CCN(c1cccc(C)c1)c1nc2ccsc2c(=O)s1 | 1.5 | 0.9 | -1.7 | -0.1 | 73.4* | 2.2
CC12COC3(C(=O)N4CCN(c5ccccn5)CC4)CC1CCC32C (stereo unspecified) | -2.7 | -1.5 | 1.8 | -1.07 | -15.1 | -16.1
NC1=NN(c2c(Cl)cc(Cl)cc2Cl)C(=O)C1 | . | . | . | . | . | -3.4
O=C(c1ccc(F)cc1)N(c1ccccn1)C1CCCCC1 | -6.0 | -0.8 | 0.3 | -0.498 | 38.2 | 1.5
CN1CCN(c2ccc(Cl)cc2NC(=O)c2ccc(S(=O)(=O)N(C)C)cc2)CC1 | 2.9 | 1.8 | -2.5 | -0.561 | -18.5 | 4.0
Cc1ccccc1SC1CCN(Cc2nc(C3CC3)no2)CC1 | -25.3 | 1.3 | -0.1 | 0.263 | 23.1 | 3.6
Cc1nn(-c2ccccc2)c(C)c1/C=N/n1c(-c2ccc(C(C)(C)C)cc2)n[nH]c1=S | 2.8 | 6.4 | -0.3 | -0.37 | 83.8* | 7.1
Oc1ccc(/C=N/N(Cc2ccccc2)c2ccccc2)c(O)c1O | 3.1 | . | . | -0.28 | 80.4* | 1.5
CCN(CC)S(=O)(=O)c1ccc(C)c(C)c1 | -5.8 | 1.0 | -1.5 | -0.679 | 5.0 | -2.5
COc1ccc(C2=NOC(COc3ccc4c(C)cc(=O)oc4c3)C2)c(OC)c1 (stereo unspecified) | 0.5 | 2.1 | 0.1 | -0.464 | 13.1 | 20.5
S=C(Sc1ccc(Cl)cc1)Sc1ccc(Cl)cc1 | -14.7 | -8.8 | -9.5 | -5.11* | 106.3* | .
CCOc1cc(C2c3c(oc4cc(C)c(Cl)cc4c3=O)C(=O)N2Cc2ccco2)ccc1O (stereo unspecified) | -0.5 | 8.9 | 7.1 | 1.1 | 95.8* | 1.3
CC(C)NC(=S)N/N=C/C1=CCC2CC1C2(C)C (stereo unspecified) | 2.6 | 0.4 | 1.3 | 0.416 | 72.0* | 4.5
Cc1ccc(OCCn2c(NC(=O)c3ccco3)nc3ccccc32)cc1 | -18.9 | 2.8 | 0.5 | 0.128 | 20.8 | -4.6
COc1ccc(Cl)cc1N(C)C(=O)CCc1nc(-c2ccc(C)cc2)no1 | -0.1 | 0.1 | -0.1 | 0.249 | 13.0 | -3.2
CCOc1ccc(-c2noc(CCC(=O)O)n2)cc1 | 0.7 | -3.6 | -5.2 | -0.57 | 84.7* | 2.9
Cc1cc(Nc2ccc(Cl)cc2)n(-c2cccc(Cl)c2)n1 | -4.6 | -0.3 | -1.6 | -0.807 | 71.6* | 3.4
O=C(Nc1nnc(Cc2ccc(F)cc2)s1)Nc1ccccc1F | 3.4 | -4.5 | 2.2 | . | . | -1.6
Cc1cccc(/C=N/n2c(COc3ccccc3)n[nH]c2=S)c1 | -3.6 | -4.4 | -0.9 | . | . | -16.0
O=C(Cn1ncc(Cl)c(Cl)c1=O)Nc1ccc2c(c1)OCO2 | . | -2.0 | 38.9 | . | . | 12.4
COc1ccc(N/N=C/c2c(C(=O)O)ccc3ccccc23)cc1 | -16.2 | 0.8 | -1.1 | 1.46 | 95.7* | 6.4
Cn1c(NCc2ccco2)nc2c1c(=O)n(Cc1ccc(Cl)cc1Cl)c(=O)n2C | -2.1 | -1.8 | 0.5 | 0.123 | 88.3* | -6.0
C1=C(c2ccccc2)N2CCN=C2S1 | -0.8 | -1.0 | 0.5 | 0.0772 | 86.4* | -3.1
CC(C)Sc1nc2c(cnn2-c2ccccc2)c(=O)[nH]1 | -8.1 | 5.4 | -1.1 | -1.27 | 71.7* | 1.7

Screening data as filed in PubChem BioAssay.
